Measurements from ChEMBL document CHEMBL1149106, “Design, synthesis, and evaluation of aza-peptide epoxides as selective and potent inhibitors of caspases-1, -3, -6, and -8” (J Med Chem, 2004).
Calls of active or inactive are those of the source. No cut-off for these calls is given here.

Key:
Caspase-8 (Homo sapiens) [1] = target: Caspase-8 (Homo sapiens) (UniProt Q14790); test: Second-order inhibition rate of caspase-8 was determined by progress curve method
How it was run: (§1)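 Caspases-3, -6 and -8 were assayed in 50 mM HEPES, 100 mM NaCl, 0.1% (w/v) CHAPS, 10% (w/v) sucrose and 10 mM DTT, pH 7.4. Substrate: Cbz-DEVD-AFC or Cbz-DEVD-AMC.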

[2] = target: Cathepsin D (Homo sapiens) (UniProt P07339); test: Tested for inhibition of human cathepsin D by the compound; NI = No Inhibition
Pepsin A (Sus scrofa) = Pepsin A (Sus scrofa) (UniProt P00791); test: Tested for inhibition of porcine pepsin by the compound; NI = No Inhibition
Caspase-1 (Homo sapiens) = target: T1, Caspase-1 (Homo sapiens) (UniProt P29466); test: Second-order inhibition rate of caspase-1 was determined by progress curve method
T1 sequence (whole entry): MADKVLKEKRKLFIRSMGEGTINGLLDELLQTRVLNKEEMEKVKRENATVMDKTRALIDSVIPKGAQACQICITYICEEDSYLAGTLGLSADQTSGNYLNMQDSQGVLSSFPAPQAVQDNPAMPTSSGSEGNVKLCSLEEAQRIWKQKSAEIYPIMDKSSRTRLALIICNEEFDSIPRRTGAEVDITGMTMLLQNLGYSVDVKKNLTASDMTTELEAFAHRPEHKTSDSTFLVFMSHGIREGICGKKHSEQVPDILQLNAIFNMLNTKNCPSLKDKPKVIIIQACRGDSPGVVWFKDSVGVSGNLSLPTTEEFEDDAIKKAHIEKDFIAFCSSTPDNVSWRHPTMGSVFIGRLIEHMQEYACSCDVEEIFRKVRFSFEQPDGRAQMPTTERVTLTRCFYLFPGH
How it was run: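 Caspase-1 assay buffer: 100 mM HEPES, 0.5 mM EDTA, 20% (v/v) glycerol, 5 mM DTT, pH 7.5. Substrate: Ac-YVAD-AMC.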

[3] = Tested for inhibition of chymotrypsinogen by the compound; ND = Not determined
Caspase-6 (Homo sapiens) [4] = target: T2, Caspase-6 (Homo sapiens) (UniProt P55212); test: Second-order inhibition rate of caspase-6 was determined by progress curve method; how it was run: as §1
T2 sequence (whole entry): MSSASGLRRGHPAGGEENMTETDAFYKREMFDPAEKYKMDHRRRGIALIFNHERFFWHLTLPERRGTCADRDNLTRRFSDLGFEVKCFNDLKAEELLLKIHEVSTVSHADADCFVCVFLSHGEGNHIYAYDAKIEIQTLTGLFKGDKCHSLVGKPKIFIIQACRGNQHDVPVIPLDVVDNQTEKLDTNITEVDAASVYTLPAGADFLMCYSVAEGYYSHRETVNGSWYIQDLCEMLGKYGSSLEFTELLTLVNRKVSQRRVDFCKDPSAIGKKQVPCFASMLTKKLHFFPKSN

[5] = target: Plasmepsin II (Plasmodium falciparum) (UniProt P46925); test: Inhibition of plasmepsin-2 from Plasmodium falciparum; NI = No Inhibition
Caspase-3 (Homo sapiens) [6] = target: T3, Caspase-3 (Homo sapiens) (UniProt P42574); test: Second-order inhibition rate of caspase-3 was determined by progress curve method; how it was run: as §1
T3 sequence (whole entry): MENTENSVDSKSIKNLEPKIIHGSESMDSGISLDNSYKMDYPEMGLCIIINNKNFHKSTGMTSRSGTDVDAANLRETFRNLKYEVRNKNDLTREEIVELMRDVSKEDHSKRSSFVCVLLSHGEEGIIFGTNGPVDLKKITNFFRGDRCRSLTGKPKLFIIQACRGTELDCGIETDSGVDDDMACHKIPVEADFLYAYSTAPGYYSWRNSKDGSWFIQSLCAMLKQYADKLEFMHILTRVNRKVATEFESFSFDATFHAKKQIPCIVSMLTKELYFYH

[7] = target: Human immunodeficiency virus type 1 protease (Human immunodeficiency virus 1) (UniProt Q72874); test: Tested for inhibition of HIV-1 protease by the compound; NI = No Inhibition
[8] = target: Cathepsin B (Homo sapiens) (UniProt P07858); test: Tested for inhibition of cathepsin B by the compound
[9] = target: Granzyme B (Homo sapiens) (UniProt P10144); test: Tested for inhibition of granzyme B by the compound
Papain (Carica papaya) [10] = target: T4, Papain (Carica papaya) (UniProt P00784); test: Tested for inhibition of papain by the compound; NI = No Inhibition
T4 sequence (whole entry): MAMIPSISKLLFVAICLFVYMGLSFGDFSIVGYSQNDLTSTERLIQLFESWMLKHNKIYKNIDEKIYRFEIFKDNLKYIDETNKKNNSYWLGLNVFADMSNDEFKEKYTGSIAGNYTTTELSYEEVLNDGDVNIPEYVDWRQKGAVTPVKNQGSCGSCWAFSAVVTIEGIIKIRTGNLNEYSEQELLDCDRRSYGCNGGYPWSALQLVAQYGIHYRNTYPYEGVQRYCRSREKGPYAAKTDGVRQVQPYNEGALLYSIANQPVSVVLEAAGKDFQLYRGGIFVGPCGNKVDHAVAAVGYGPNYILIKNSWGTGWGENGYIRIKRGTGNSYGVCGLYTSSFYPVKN

[11] = target: Granzyme B (Homo sapiens) (UniProt P10144); test: Tested for inhibition of granzyme B by the compound; NI = No Inhibition
Cathepsin B [12] = test: Tested for inhibition of cathepsin B by the compound; NI = No Inhibition
[13] = target: Cathepsin B (Homo sapiens) (UniProt P07858); test: Tested for inhibition of cathepsin B by the compound; NI = No Inhibition
[14] = Tested for inhibition of chymotrypsinogen by the compound; NI = No Inhibition
Papain (Carica papaya) [15] = target: T4, Papain (Carica papaya); test: Tested for inhibition of papain by the compound
Cathepsin B [16] = test: Tested for inhibition of cathepsin B by the compound
[17] = target: Human immunodeficiency virus type 1 protease (Human immunodeficiency virus 1) (UniProt Q72874); test: Tested for inhibition of HIV-1 protease; NI = No Inhibition
Caspase-8 (Homo sapiens) [18] = target: Caspase-8 (Homo sapiens) (UniProt Q14790); test: Second-order inhibition rate of caspase-8 was determined by progress curve method; No inhibition; how it was run: as §1
Caspase-3 (Homo sapiens) [19] = target: T3, Caspase-3 (Homo sapiens); test: Second-order inhibition rate of caspase-3 was determined by progress curve method; No inhibition; how it was run: as §1
Caspase-6 (Homo sapiens) [20] = target: T2, Caspase-6 (Homo sapiens); test: Second-order inhibition rate of caspase-6 was determined by progress curve method; No inhibition; how it was run: as §1

Sequence of Cathepsin D (Homo sapiens) (P07339 65-162 limits assumed): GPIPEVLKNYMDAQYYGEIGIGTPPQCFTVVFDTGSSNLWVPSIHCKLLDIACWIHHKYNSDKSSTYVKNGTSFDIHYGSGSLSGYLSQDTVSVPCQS
Sequence of Cathepsin D (Homo sapiens) (P07339 169-412 limits assumed): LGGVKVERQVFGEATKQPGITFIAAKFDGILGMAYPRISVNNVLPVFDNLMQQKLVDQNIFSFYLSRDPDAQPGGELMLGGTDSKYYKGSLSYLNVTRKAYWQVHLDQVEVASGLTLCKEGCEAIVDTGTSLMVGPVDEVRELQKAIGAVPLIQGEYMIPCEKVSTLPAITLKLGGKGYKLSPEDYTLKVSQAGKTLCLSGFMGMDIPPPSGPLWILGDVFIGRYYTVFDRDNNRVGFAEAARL
Sequence of Plasmepsin II (Plasmodium falciparum) (P46925 125-453 limits assumed): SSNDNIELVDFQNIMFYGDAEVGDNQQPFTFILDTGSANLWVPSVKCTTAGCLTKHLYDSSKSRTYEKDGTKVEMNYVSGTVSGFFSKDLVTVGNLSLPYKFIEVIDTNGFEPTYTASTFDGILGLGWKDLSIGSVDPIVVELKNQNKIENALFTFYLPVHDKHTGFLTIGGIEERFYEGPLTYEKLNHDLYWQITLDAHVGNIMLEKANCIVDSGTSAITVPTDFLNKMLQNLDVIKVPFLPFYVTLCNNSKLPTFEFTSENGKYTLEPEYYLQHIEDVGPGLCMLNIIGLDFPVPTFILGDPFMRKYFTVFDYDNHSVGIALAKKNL
Sequence of Pepsin A (Sus scrofa) (P00791 60-385 limits assumed): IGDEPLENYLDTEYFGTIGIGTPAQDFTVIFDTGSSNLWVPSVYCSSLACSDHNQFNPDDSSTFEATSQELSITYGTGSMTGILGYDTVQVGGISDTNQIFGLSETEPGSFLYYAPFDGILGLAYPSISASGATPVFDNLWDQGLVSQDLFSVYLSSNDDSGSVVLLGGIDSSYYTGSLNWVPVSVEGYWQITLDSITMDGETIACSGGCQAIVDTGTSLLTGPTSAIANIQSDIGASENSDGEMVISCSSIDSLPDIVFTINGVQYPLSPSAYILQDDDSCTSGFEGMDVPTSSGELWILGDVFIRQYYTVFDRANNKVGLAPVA
Sequence of Granzyme B (Homo sapiens) (P10144 whole entry): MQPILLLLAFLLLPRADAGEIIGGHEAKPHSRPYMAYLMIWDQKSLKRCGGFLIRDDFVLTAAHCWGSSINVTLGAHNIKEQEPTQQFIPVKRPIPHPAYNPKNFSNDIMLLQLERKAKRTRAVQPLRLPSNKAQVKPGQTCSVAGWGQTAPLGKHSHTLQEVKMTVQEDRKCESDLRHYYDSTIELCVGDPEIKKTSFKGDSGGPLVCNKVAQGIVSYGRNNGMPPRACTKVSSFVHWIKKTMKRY
Sequence of Caspase-8 (Homo sapiens) (Q14790 217-374 limits assumed): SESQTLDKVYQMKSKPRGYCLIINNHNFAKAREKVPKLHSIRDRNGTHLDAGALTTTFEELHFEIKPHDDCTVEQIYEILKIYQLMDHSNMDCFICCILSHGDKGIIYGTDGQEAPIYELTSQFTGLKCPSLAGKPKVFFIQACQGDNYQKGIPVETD
Sequence of Caspase-8 (Homo sapiens) (Q14790 385-479 limits assumed): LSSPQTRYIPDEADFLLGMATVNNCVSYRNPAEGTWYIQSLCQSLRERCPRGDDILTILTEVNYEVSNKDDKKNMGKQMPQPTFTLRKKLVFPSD

SMILES | k2 (Caspase-8 (Homo sapiens) [1]) [M⁻¹ s⁻¹] | k obs / 1 [2] | k obs / 1 (Pepsin A (Sus scrofa)) | k2 (Caspase-1 (Homo sapiens)) [M⁻¹ s⁻¹] | k2 (Caspase-6 (Homo sapiens) [4]) [M⁻¹ s⁻¹] | k obs / 1 [5] | k2 (Caspase-3 (Homo sapiens) [6]) [M⁻¹ s⁻¹] | k obs / 1 [7] | k obs / 1 [9] [M⁻¹ s⁻¹] | k obs / 1 (Papain (Carica papaya) [10]) | k obs / 1 (Cathepsin B [12]) | k obs / 1 [13] | k obs / 1 [14] | also measured
CCOC(=O)[C@H]1O[C@@H]1C(=O)N(CC(=O)O)NC(=O)[C@@H](NC(=O)[C@H](CCC(=O)O)NC(=O)OCc1ccccc1)C(C)C | 195000 | inactive | inactive | 58500 | 4180 | inactive | 50500 | inactive | – | – | – | – | – | k obs / 1 [3]: 86 M⁻¹ s⁻¹
CC(C)[C@H](NC(=O)CCc1ccccc1)C(=O)N[C@@H](C)C(=O)NN(CC(=O)O)C(=O)[C@H]1O[C@@H]1C(=O)OCc1ccccc1 (stereo in doubt; 23d(S,S)) | 1560 | inactive | inactive | 52100 | 165 | inactive | 1470 | inactive | < 0.3 | – | – | – | – | k obs / 1 [8]: < 10 M⁻¹ s⁻¹
CC(C)[C@H](NC(=O)CCc1ccccc1)C(=O)N[C@@H](C)C(=O)NN(CC(=O)O)C(=O)[C@H]1O[C@@H]1C(=O)OCc1ccccc1 (stereo in doubt) | – | – | – | 18100 | – | – | 680 | – | – | – | – | – | 21 M⁻¹ s⁻¹ | k obs / 1 (Papain (Carica papaya) [15]): < 10 M⁻¹ s⁻¹; k obs / 1 [8]: < 10 M⁻¹ s⁻¹; k obs / 1 (Cathepsin B [16]): No inhibition
CCOC(=O)[C@H]1O[C@@H]1C(=O)N(CC(=O)O)NC(=O)[C@@H](NC(=O)[C@H](CCC(=O)O)NC(=O)[C@H](CC(=O)O)NC(=O)OCc1ccccc1)C(C)C | 95500 | – | – | 11800 | 5440 | – | 1.07e+06 | – | < 0.1 | inactive | inactive | inactive | 46 M⁻¹ s⁻¹ | –
CC(C)[C@H](NC(=O)CCc1ccccc1)C(=O)N[C@@H](C)C(=O)NN(CC(=O)O)C(=O)[C@H]1O[C@@H]1CCc1ccccc1 | – | – | – | 300 | – | – | – | – | – | inactive | inactive | inactive | inactive | –
CCOC(=O)[C@H]1O[C@@H]1C(=O)N(CC(=O)O)NC(=O)[C@H](C)NC(=O)[C@@H](NC(=O)CCc1ccccc1)C(C)C | 1570 | inactive | inactive | 32200 | 75 | inactive | 1040 | – | – | – | – | – | – | k obs / 1 [17]: inactive
CC(C)[C@H](NC(=O)CCc1ccccc1)C(=O)N[C@@H](C)C(=O)NN(CC(=O)O)C(=O)[C@@H]1O[C@H]1C(=O)N[C@@H](C)C(=O)NCc1ccccc1 | – | – | – | 270 | – | – | – | – | – | – | – | – | – | k2 (Caspase-8 (Homo sapiens) [18]): inactive; k2 (Caspase-3 (Homo sapiens) [19]): inactive; k2 (Caspase-6 (Homo sapiens) [20]): inactive

More lines, main results first:

k2 (Caspase-8 (Homo sapiens) [1]) [M⁻¹ s⁻¹] | k obs / 1 [2] | k obs / 1 (Pepsin A (Sus scrofa)) | k2 (Caspase-1 (Homo sapiens)) [M⁻¹ s⁻¹] | k2 (Caspase-6 (Homo sapiens) [4]) [M⁻¹ s⁻¹] | k obs / 1 [5] | k2 (Caspase-3 (Homo sapiens) [6]) [M⁻¹ s⁻¹] | k obs / 1 [7] | k obs / 1 [9] [M⁻¹ s⁻¹] | k obs / 1 (Papain (Carica papaya) [10]) | k obs / 1 (Cathepsin B [12]) | k obs / 1 [13] | k obs / 1 [14] | SMILES | also measured
61200 | inactive | inactive | 25700 | 8620 | inactive | 3210 | inactive | – | inactive | inactive | inactive | 36 M⁻¹ s⁻¹ | CCOC(=O)[C@H]1O[C@@H]1C(=O)N(CC(=O)O)NC(=O)[C@@H](NC(=O)C(CCC(=O)O)NC(=O)[C@H](CC(C)C)NC(=O)OCc1ccccc1)[C@@H](C)O (stereo partly specified) | k obs / 1 [11]: inactive
34700 | – | – | 19600 | 4390 | – | 3250 | – | – | inactive | inactive | inactive | 15 M⁻¹ s⁻¹ | CCOC(=O)[C@@H]1O[C@H]1C(=O)N(CC(=O)O)NC(=O)[C@@H](NC(=O)C(CCC(=O)O)NC(=O)[C@H](CC(C)C)NC(=O)OCc1ccccc1)[C@@H](C)O (stereo partly specified) | –
52800 | inactive | inactive | 12400 | 45800 | inactive | 4080 | inactive | 0.65 | – | inactive | inactive | – | CCOC(=O)[C@H]1O[C@@H]1C(=O)N(CC(=O)O)NC(=O)[C@@H](NC(=O)[C@H](CCC(=O)O)NC(=O)[C@@H](NC(=O)OCc1ccccc1)[C@@H](C)CC)[C@@H](C)O | –
785 | inactive | inactive | 4320 | 475 | inactive | 464000 | inactive | < 0.1 | inactive | inactive | inactive | inactive | CCOC(=O)[C@@H]1O[C@H]1C(=O)N(CC(=O)O)NC(=O)[C@@H](NC(=O)C(CCC(=O)O)NC(=O)[C@H](CC(=O)O)NC(=O)OCc1ccccc1)C(C)C (stereo partly specified) | –
